Data from the EternaBench riboswitch data.

System: MS2 coat protein
Experiment: apparent Kd, MS2 coat protein; higher = weaker binding; RNA-MaP array; FMN 200 µM where present
Procedure, shortened: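 The apparent Kd is the median of filtered binding-curve fits, one per cluster, to green signal normalised to red-channel RNA signal and control-cluster median Fmax. The clusters were on Illumina sequencing chips, and stalled E. coli RNA polymerase had transcribed the designs on them. Titration used SNAP-549-labelled MS2 coat protein from 0.7 or 1.5 nM, doubling to 3 µM, without and then with constant ligand, in 100 mM Tris-HCl pH 7.5, 80 mM KCl, 4 mM MgCl2, BSA, DTT, yeast tRNA and Tween-20.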

[1] = designed as: OFF switch for flavin mononucleotide, no ligand
[2] = ligand present: flavin mononucleotide, designed as: OFF switch for flavin mononucleotide
[3] = designed as: ON switch for flavin mononucleotide, no ligand
[4] = ligand present: flavin mononucleotide, designed as: ON switch for flavin mononucleotide

| Sequence | apparent Kd [1] [nM] | apparent Kd [2] [nM] | apparent Kd [3] [nM] | apparent Kd [4] [nM] |
| --- | --- | --- | --- | --- |
| UAUAUGUCAGGAUAUUAAUUAAAAUGGAAUUUAGUUUUAAUUAAGAAGGGACAUGAGGAUCACCCAUGUUCCUC | 20.9 | 128 | – | – |
| ACUGGUCGAGGAUAUACAUGAGGAUCACCCAUGUGGUUACGUGACGAUAGUCACGAAUGUAGAAGGCGACCAGU | 236 | 652 | – | – |
| GUAGCAUAAUCAGGAUAUUCAGCGAAUAGAUAGACAUGAGGAUCACCCAUGUGGCGAAAGCCUAGGGAGAAGGGAUAAUGCUAC | – | – | 200 | 35.8 |
| UAGGACUACGUAGGAUAUGUAGUAGAUUACUACAUGAGGAUCACCCAUGUAAGCAUGUGAUUAGGACAGAAGGACGUGGUAAAU | – | – | 24.8 | 8.91 |
| UGGUACUAGGUAGGAUAUGGGAAGAUACAUGAGGAUCACCCAUGUUUAAGAAUGCCGAGAGGCAACUAGAAGGCCCUAGUACCU | – | – | 652 | 78.9 |
| UCGGCGCGAGGAUAUACGUUUGCGCUUUUUCGUUUUUGCGUACAUGAGGAUCACCCAUGUAGAAGGCGCGCCGC | 15.6 | 23 | – | – |
| GCCAUCUCAUGAGGAUAUGCUCCCGUGUCGGGAGCAGAAGGCAUGUCAUAAGACAUGAGGAUCACCCAUGUAGUUAAGAUGGCA | – | – | 263 | 11.1 |
| UUCGGCGCAGGAUAUACAGUUCUGUGUUGAAUCGGCGCGGGACAUGAGGAUCACCCAUGUAGAAGGGUGUUGAA | 1160 | 578 | – | – |
| GGUGCGUUUGUGAGGAUAUGCUGGUCCUUGGUUCCGCAGAAGGCACAUGAGGAUCACCCAUGUGGUGUCGUACC | 195 | 373 | – | – |
| GCGCUGCGUCAGAAGGGCCGAAAAGAGAAGAUGGCAGGAUAUGACAUGAGGAUCACCCAUGUACACGUCGCCAUGGGUGUUGGU | 184 | 36.4 | – | – |
| CAGAAGUCAGGAUAUGCAUGGCGGGACUUGCGUCGUGGCGUGCAGAAGGGACAUGAGGAUCACCCAUGUGGAGG | 171 | 222 | – | – |
| CAGGAUAGAGGAUAUGCAUAGAUACAGAUUCAUGUAAUCCUACAUGAGGAUCACCCAUGUAGAAGGCUAUCCUG | 15.1 | 35 | – | – |
| GGAGCACAUAUAAACAUGAGGAUCACCCAUGUCAAAAGACAUGAGGAUAUGGAUCGGAAAACGAUCUAGAAGGCAUGGUGCUCC | – | – | 644 | 29.6 |
| GUGGUGCAUAUACGUGGAUGUACAUGAGGAUCACCCAUGUAAGAGGAUAUGCGGAUACUAGCUCAGUAGAAGGCUUACAAAUGA | 9.74 | 9.15 | – | – |
| CCACGUCACAUUAACAUGAGGAUCACCCAUGUCUCUUGACAUGAGGAUAUGGAUCCUAAUUGGAUCCAGAAGGCAUGGACGUGG | – | – | 1370 | 99.8 |
| AGAAACUACGAGAAGGACAUAUGGUUCUUCAGUUACAUGAGGAUCACCCAUGUAGGAUAUCGUAGUUUCAGGAUCGUGAGAUCA | 7.33 | 21.7 | – | – |
| UGGUACUACGGAGGAUAUCAUGUAUAUACAUGAGGAUCACCCAUGUCGUACGAGAGUACGGAGAUUGAGAAGGCCGUAGUACCU | – | – | 38.7 | 16.2 |
| AGUAUGCGGCAGGAUAUCCAUCCGCGAAAAGGUGGAGAAGGGCUGACAUGAGGAUCACCCAUGUGCGUUUUGUA | 56 | 40 | – | – |

| Sequence | apparent Kd [1] [nM] | apparent Kd [2] [nM] | apparent Kd [3] [nM] | apparent Kd [4] [nM] |
| --- | --- | --- | --- | --- |
| GGUGGACAUGAGGAUCACCCAUGUGAGGAUAUCGGCUGGCUAGCGGCGGAUGGCUUCUCGAGAAGGCGCAUAGU | 80.2 | 67.5 | – | – |
| CUUUUGUGAGGAUAUCAGUAGUAAAAAAAUAAAAUUACUUCUGAGAAGGCACAUGAGGAUCACCCAUGUUCCUC | 39.5 | 333 | – | – |
| ACAAGAUCAGGAUAUACAUGAGGAUCACCCAUGUUAAUCCAAAAGGGACUUUCUUUAUGUAGAAGGGAUCUUGU | 31.2 | 85.5 | – | – |
| GAGCGAAAGCUCAAUGUCGAUAGCAGAAGGACAUCCAAUAACAUGAAAACAUGAGGAUCACCCAUGUAGGAUAUGCUAUCGACU | 5.55 | 6.55 | – | – |
| GAUUCACAUGAGGAUCACCCAUGUGAGGAUAUAGUGCAGGAGGCGGAUAUCCACCUCUCUAGAAGGCACACGGG | 21.8 | 24.1 | – | – |
| GCAUAUCAGGGAGGAUAUGACAUGAGGAUCACCCAUGUAAUUAUGGCUCUGUCAGAAGGCCCAUCGUCACUAUAGCGACGAGAA | 587 | 16.9 | – | – |
| AGGAGGUCAGGAUAUGCAUGGCGGGACUUGCGUCGUGGCGUGCAGAAGGGACAUGAGGAUCACCCAUGUGGAGA | 86.1 | 220 | – | – |
| UGAUAGGACAGAGGAUAUGCCGAUAGGAUCUACUAUCGAAGAAUCCUCACAUGAGGAUCACCCAUGUAGAAGGCUGUCCUAUCU | 23 | 140 | – | – |
| AUCUCGUCAGGAUAUGACUACAUAAAAAAUAAAAAAUGUAGUCAGAAGGGACAUGAGGAUCACCCAUGUACCAA | 19.1 | 18.4 | – | – |
| UCAGGCUUCGAGAAGGACAUGAGGAUCACCCAUGUGCGUGUGAAGCAGCCGUGAGGCUGCAUCAUGUAGGAUAUCGGAGUCUGU | 92.3 | 554 | – | – |
| AUAUAUAUACAGAAGGUGCCAGCGAGAGCUGCACAUGAGGAUCACCCAUGUUGUCGGUGACGACGCAAGGAUAUGUAUAUAUAU | – | – | 27 | 7.62 |
| GUGACACAUGAGGAUCACCCAUGUGAGGAUAUGAUACUAUGUACUUCGGUACAUAGUAUCAGAAGGCACAGUGA | 50.2 | 119 | – | – |
| GUCGUUGUCUGGUCGAGGAUAGGGCAGGAUAUACAUGAGGAUCACCCAUGUGAAGCGCGAAGGAGGUAGAAGGGCCCACGUCAU | 14.7 | 14.8 | – | – |
| GUAGCUAUCGGAGGAUAUUCAUACCGGAAACGGACAUGAGGAUCACCCAUGUGGCGAAAGCCUUGGGAGAAGGCCGAUAGCUAC | – | – | 601 | 20.8 |
| UCCCGUUGUCAGAAGGCUCCUCGUAACCCGAGGAGAGGAUAUGACACAUGAGGAUCACCCAUGUGCCCGGUCGUGACAAAGGUG | 11.7 | 158 | – | – |
| GAUCAACAUGAGGAUCACCCAUGUGAGGAUAUGUAUCAUAGAUCUUCGGAUCUAUGAUACAGAAGGCAUGUAGG | 101 | 118 | – | – |
| GACGUGUGAGGAUAUCCGAUGCCGGUCCGGAAGGUUCGGGUGGAGAAGGCACAUGAGGAUCACCCAUGUGUAAG | 18 | 26.5 | – | – |
| GGCGGUGACAUAGGAUAUCUUCUAAUGCACAUGAGGAUCACCCAUGUCGCUACGCACGGGUUUGAAGAGAAGGGUGUUCGUGCC | – | – | 346 | 286 |
